In ChEMBL document CHEMBL1255169, “Synthesis, structure-affinity relationships, and radiolabeling of selective high-affinity 5-HT4 receptor ligands as prospective imaging probes for positron emission tomography” (J Med Chem, 2010):
Calls of active or inactive are those of the source. No cut-off for these calls is given here.

Columns and labels:
[1] = biological target: 5-hydroxytryptamine receptor 4 (Cavia porcellus, UniProt O70528); experiment: Displacement of [3H]GR113808 from 5HT4 receptor in guinea pig striatal membranes; format: cell membranes, Striatum, Membrane
5-hydroxytryptamine receptor 4 (Cavia porcellus, UniProt O70528), sequence (O70528 whole entry): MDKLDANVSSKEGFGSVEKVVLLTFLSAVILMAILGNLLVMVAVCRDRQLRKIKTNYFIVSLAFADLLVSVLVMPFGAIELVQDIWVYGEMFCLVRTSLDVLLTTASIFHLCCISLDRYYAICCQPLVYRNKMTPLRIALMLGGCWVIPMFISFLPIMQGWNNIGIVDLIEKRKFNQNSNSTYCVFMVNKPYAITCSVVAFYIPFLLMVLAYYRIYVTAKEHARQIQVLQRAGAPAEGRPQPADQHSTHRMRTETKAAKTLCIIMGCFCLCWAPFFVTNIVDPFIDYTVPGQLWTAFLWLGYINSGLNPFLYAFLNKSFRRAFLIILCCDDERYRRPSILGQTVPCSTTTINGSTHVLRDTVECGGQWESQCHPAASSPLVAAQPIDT

[2] = biological target: T1, 5-hydroxytryptamine receptor 4 (Homo sapiens, UniProt Q13639); experiment: Displacement of [3H]GR113808 from human recombinant 5HT4 receptor expressed in HEK293 cells; format: cell-based
T1 sequence (Q13639 whole entry): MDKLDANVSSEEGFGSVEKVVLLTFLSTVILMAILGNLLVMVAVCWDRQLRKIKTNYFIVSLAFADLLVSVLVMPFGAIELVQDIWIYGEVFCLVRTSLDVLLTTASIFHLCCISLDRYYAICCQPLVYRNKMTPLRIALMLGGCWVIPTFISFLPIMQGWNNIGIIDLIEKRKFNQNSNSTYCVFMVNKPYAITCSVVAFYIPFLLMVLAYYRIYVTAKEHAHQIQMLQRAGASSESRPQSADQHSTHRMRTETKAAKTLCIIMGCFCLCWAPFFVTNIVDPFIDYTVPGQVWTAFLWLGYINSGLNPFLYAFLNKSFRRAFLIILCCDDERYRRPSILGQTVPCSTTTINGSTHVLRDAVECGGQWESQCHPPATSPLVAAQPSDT

[3] = biological target: T1, 5-hydroxytryptamine receptor 4; experiment: Inverse agonist activity at 5HT4 receptor expressed in HEK293/L9 cells by cAMP assay; format: functional, cell-based
[4] = biological target: T1, 5-hydroxytryptamine receptor 4; experiment: Agonist activity at 5HT4 receptor expressed in HEK293/L9 cells by cAMP assay; format: functional, cell-based
[5] = biological target: Sigma non-opioid intracellular receptor 1 (Rattus norvegicus, UniProt Q9R0C9); experiment: Binding affinity to rat sigma 1 receptor
Sigma non-opioid intracellular receptor 1, sequence (Q9R0C9 whole entry): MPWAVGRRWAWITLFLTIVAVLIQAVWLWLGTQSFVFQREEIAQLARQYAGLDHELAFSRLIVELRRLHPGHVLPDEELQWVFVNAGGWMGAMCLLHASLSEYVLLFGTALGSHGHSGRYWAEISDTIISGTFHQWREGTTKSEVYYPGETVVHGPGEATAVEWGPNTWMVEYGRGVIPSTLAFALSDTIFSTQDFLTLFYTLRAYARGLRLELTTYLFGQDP

[6] = biological target: T2, Alpha-2B adrenergic receptor (Homo sapiens, UniProt P18089); experiment: Binding affinity to human adrenergic alpha2B receptor
T2 sequence (P18089 whole entry): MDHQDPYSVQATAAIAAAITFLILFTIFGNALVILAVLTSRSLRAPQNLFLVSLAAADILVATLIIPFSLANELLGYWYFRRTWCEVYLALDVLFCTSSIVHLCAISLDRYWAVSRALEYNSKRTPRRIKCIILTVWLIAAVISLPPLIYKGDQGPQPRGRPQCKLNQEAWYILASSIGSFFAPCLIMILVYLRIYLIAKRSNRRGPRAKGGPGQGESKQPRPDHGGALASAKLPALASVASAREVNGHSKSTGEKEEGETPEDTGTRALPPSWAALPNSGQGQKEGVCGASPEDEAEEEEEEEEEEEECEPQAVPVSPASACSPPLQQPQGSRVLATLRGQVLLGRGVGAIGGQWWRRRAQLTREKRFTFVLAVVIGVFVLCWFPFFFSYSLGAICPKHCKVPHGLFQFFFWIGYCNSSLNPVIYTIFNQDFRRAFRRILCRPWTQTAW
How it was run: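 Radioligand binding run by the NIMH Psychoactive Drug Screening Program as part of a broad receptor and binding-site panel, which included α1A, α1B, α1D and α2A–C subtypes. Affinity is expressed as Ki.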

D(4) dopamine receptor = biological target: T3, D(4) dopamine receptor (Rattus norvegicus, UniProt P30729); experiment: Binding affinity to rat dopamine D4 receptor
T3 sequence (P30729 whole entry): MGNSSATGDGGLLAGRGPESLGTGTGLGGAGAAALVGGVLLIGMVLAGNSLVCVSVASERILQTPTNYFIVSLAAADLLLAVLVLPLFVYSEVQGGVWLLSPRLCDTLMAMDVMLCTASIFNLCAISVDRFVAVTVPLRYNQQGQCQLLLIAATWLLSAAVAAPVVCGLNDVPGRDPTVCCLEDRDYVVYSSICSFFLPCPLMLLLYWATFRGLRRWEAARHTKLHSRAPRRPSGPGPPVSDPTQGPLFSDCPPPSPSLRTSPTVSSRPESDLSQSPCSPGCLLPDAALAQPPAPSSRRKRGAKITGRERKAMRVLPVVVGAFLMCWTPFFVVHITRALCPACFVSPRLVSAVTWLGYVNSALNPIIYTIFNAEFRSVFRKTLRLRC

[7] = biological target: 5-hydroxytryptamine receptor 2B (Homo sapiens, UniProt P41595); experiment: Binding affinity to human 5-HT2B receptor
5-hydroxytryptamine receptor 2B, sequence (P41595 whole entry): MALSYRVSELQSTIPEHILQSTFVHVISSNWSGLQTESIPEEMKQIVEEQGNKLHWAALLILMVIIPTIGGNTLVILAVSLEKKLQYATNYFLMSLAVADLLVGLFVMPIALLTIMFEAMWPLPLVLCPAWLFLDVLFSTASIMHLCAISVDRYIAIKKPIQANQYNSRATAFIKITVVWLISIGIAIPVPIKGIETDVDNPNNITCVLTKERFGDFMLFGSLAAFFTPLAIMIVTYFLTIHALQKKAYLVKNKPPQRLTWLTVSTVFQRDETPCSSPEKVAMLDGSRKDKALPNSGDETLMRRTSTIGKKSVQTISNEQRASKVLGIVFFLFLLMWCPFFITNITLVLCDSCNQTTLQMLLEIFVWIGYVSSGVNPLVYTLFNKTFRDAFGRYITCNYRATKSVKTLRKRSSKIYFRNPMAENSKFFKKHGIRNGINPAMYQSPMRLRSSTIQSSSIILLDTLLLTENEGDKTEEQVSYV

[8] = Binding affinity to rat sigma 2 receptor
[9] = biological target: T4, 5-hydroxytryptamine receptor 2C (Homo sapiens, UniProt P28335); experiment: Binding affinity to human 5-HT2C receptor
T4 sequence (P28335 whole entry): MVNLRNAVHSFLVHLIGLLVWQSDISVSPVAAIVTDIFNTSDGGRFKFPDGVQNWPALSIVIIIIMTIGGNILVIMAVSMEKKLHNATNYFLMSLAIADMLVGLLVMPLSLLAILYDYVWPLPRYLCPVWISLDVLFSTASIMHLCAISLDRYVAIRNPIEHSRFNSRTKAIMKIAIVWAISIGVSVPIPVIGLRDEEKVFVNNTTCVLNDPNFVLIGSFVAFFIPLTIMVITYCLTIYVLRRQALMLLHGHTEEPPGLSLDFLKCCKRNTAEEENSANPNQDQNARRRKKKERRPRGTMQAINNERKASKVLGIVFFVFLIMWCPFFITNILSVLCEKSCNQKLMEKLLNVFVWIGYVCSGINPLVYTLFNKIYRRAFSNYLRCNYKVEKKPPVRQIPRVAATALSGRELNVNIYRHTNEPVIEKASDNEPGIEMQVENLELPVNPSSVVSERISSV

D(3) dopamine receptor = D(3) dopamine receptor (Rattus norvegicus, UniProt P19020); experiment: Binding affinity to rat dopamine D3 receptor
D(3) dopamine receptor, sequence (P19020 whole entry): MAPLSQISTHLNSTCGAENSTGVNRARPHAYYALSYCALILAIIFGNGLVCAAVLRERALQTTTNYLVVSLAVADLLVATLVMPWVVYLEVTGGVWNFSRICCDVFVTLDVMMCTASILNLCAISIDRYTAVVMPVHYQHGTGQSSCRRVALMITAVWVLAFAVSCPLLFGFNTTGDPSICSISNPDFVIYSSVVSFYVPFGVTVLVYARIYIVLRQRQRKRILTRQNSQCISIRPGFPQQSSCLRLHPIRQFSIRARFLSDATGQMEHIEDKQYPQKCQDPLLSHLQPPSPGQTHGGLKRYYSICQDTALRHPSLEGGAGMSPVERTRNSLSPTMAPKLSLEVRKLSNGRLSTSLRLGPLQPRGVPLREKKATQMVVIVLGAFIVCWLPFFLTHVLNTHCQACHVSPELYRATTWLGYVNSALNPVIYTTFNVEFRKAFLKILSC

[10] = biological target: T5, Alpha-1A adrenergic receptor (Homo sapiens, UniProt P35348); experiment: Binding affinity to human adrenergic alpha1A receptor
T5 sequence (P35348 whole entry): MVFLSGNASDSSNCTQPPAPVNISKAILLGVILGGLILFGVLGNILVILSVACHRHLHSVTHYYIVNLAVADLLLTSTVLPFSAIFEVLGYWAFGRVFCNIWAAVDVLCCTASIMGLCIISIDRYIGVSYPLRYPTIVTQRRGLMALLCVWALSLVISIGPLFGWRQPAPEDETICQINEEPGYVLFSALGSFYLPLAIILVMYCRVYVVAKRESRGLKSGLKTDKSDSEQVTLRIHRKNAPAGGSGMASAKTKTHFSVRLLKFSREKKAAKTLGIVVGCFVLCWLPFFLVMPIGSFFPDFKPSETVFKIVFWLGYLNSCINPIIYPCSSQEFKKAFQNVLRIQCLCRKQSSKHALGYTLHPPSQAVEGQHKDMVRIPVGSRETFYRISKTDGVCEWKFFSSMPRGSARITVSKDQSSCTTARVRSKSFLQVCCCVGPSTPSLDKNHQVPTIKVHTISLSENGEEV

[11] = biological target: T6, Alpha-1B adrenergic receptor (Homo sapiens, UniProt P35368); experiment: Binding affinity to human adrenergic Alpha-1B receptor
T6 sequence (P35368 whole entry): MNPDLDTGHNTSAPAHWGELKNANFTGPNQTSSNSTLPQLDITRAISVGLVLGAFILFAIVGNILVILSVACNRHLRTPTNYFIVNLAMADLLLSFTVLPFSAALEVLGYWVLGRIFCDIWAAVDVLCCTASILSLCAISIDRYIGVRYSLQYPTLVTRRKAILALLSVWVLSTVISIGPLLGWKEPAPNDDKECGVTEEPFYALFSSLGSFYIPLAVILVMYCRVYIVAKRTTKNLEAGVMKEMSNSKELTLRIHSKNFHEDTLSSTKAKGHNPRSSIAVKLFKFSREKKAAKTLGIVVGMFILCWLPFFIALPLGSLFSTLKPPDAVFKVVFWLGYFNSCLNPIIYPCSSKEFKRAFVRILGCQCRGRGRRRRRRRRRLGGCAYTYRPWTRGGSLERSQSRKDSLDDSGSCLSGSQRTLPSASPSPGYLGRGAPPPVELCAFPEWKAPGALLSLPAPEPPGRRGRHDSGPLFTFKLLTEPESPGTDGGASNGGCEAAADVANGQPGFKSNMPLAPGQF

Histamine H3 receptor = Histamine H3 receptor (Cavia porcellus, UniProt Q9JI35); experiment: Binding affinity to guinea pig histamine H3 receptor
Histamine H3 receptor, sequence (Q9JI35 whole entry): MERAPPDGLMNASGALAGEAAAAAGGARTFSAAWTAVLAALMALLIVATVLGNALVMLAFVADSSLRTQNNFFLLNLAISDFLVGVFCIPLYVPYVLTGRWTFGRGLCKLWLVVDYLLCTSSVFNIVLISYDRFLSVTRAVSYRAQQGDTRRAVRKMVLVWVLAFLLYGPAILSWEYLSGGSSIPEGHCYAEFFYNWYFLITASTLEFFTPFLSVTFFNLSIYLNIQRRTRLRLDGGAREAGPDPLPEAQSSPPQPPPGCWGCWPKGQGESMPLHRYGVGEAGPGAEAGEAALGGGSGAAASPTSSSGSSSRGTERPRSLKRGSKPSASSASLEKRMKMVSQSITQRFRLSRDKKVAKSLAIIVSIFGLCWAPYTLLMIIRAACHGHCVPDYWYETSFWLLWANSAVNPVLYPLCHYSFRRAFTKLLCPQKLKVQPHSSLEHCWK

[12] = biological target: 5-hydroxytryptamine receptor 1D (Homo sapiens, UniProt P28221); experiment: Binding affinity to human 5-HT1D receptor
5-hydroxytryptamine receptor 1D, sequence (P28221 whole entry): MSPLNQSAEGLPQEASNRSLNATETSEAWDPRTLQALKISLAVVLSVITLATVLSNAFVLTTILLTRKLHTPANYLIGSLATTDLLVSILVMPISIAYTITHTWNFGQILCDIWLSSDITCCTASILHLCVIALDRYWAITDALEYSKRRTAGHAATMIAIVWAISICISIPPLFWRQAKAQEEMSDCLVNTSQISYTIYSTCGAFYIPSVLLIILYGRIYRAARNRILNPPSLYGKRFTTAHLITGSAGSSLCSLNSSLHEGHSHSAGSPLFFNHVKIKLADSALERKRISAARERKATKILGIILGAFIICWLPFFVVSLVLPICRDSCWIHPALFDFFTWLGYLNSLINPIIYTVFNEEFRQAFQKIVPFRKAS

[13] = biological target: T7, Alpha-2C adrenergic receptor (Homo sapiens, UniProt P18825); experiment: Binding affinity to human adrenergic Alpha-2C receptor
T7 sequence (P18825 whole entry): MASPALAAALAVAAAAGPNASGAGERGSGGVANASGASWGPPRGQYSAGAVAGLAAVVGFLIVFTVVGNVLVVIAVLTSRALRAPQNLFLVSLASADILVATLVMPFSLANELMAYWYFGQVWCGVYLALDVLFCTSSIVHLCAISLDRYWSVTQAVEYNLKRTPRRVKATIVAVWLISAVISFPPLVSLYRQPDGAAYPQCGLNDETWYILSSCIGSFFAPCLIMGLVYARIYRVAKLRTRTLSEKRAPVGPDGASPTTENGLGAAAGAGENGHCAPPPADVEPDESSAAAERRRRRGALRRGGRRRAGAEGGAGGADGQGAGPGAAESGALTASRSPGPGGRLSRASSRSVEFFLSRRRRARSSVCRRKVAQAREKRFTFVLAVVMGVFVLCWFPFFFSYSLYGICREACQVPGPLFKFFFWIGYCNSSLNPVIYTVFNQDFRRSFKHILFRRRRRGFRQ

D(2) dopamine receptor = D(2) dopamine receptor (Rattus norvegicus, UniProt P61169); experiment: Binding affinity to rat dopamine D2 receptor
D(2) dopamine receptor, sequence (P61169 whole entry): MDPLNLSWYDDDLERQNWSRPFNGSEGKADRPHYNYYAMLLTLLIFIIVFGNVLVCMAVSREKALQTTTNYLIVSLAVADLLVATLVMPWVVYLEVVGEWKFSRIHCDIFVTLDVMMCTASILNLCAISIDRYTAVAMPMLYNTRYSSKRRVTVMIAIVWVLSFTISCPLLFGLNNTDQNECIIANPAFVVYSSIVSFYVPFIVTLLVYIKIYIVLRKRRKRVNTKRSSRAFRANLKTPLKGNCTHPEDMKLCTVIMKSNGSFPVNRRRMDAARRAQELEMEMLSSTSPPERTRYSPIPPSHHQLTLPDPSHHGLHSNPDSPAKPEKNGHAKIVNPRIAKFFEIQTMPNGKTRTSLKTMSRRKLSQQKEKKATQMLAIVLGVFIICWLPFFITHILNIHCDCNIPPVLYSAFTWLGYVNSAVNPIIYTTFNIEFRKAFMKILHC

[14] = biological target: T1, 5-hydroxytryptamine receptor 4; experiment: Antagonist activity at 5HT4 receptor expressed in HEK293/L9 cells by cAMP assay; format: functional, cell-based

Ki [1]	Ki [2]	Efficacy [3]	EC50 [4]	SMILES	also measured
0.901 nM	17 nM	–	–	CCCN1CCC(COC(=O)c2ccc(N)c(OC)c2)CC1	–
0.334 nM	17 nM	–	–	CCCCN1CCC(COC(=O)c2ccc(N)c(OCF)c2)CC1	–
–	7.8 nM	–	–	CCCCN1CCC(COC(=O)c2cc([N+](=O)[O-])c(N)c3c2OCCO3)CC1	–
–	8660 nM	–	–	CCCCN1CCC(CNC(=O)c2ccc(N)c(OC)c2)CC1	–
–	37 nM	Active	15.8 nM	CCCCN1CCC(COC(=O)c2cc(C#N)c(NC)c3c2OCCO3)CC1	–
–	7.4 nM	Active	20 nM	CCCCN1CCC(COC(=O)c2cc(I)c(NC)c3c2OCCO3)CC1	–
0.45 nM	33 nM	–	–	CCCCN1CCC(COC(=O)c2cc(C#N)c(N)c3c2OCCO3)CC1	–
0.334 nM	2.1 nM	Active	5.89 nM	CCCCN1CCC(COC(=O)c2cc(F)c(N)c3c2OCCO3)CC1	Ki [5]: 55 nM; Ki [6]: 773 nM; Ki (D(4) dopamine receptor): 316 nM; Ki [7]: 168 nM; Ki [8]: 12.9 nM; Ki [9]: 8360 nM; Ki (D(3) dopamine receptor): 1010 nM; Ki [10]: 87.6 nM; Ki [11]: 9080 nM; Ki (Histamine H3 receptor): 5040 nM; Ki [12]: 2860 nM; Ki [13]: 593 nM; Ki (D(2) dopamine receptor): 615 nM
–	6.3 nM	–	–	CCCCN1CCC(COC(=O)c2cc(C)c(N)c3c2OCCO3)CC1	Efficacy [14]: Active
–	9.1 nM	Active	8.91 nM	CCCCN1CCC(COC(=O)c2ccc(NC)c3c2OCCO3)CC1	–
0.215 nM	11 nM	–	–	CCCCN1CCC(COC(=O)c2ccc(N)c(OCCF)c2)CC1	–
0.2 nM	–	–	–	CCCCN1CCC(COC(=O)c2cc(I)c(N)c3c2OCCO3)CC1	–
–	12 nM	–	–	CCCCCN1CCC(COC(=O)c2ccc(N)c(OC)c2)CC1	–
–	1.4 nM	–	–	CCCCN1CCC(COC(=O)c2ccc(N)c3c2OCCO3)CC1	Efficacy [14]: Active
–	4.5 nM	Active	10 nM	CCCCN1CCC(COC(=O)c2cc(Br)c(NC)c3c2OCCO3)CC1	–
